Bioassay records from PubChem BioAssay.
esBAF inh = SWI/SNF esBAF complex inhibition; mouse ES cells, Bmi1-luciferase knock-in reporter, 24 h; 100% = twice the neutral-well signal; AID 602393; 350,000 tested, 2% active; reporter increase, % at 12.5 µM; in the data active means activation above about 40%; inconclusive means no clear call, values can overlap the other calls;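 further: 0% = median of the plate's neutral control wells and 100% = double that signal; a rise in the Bmi1 reporter signal indicates esBAF inhibition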
Cneo AK release = causes C. neoformans cell lysis. AID 651654. 360,000 tested, 0.2% active. adenylate kinase release luminescence, 4 h; normalised: neutral wells 0, clomiphene wells 100. lysis activity, % at 15 µM;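 active means mean lysis activity across replicates of at least 80%, whatever share of replicates individually reach that level; inactive means mean lysis activity below 80%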
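Material – log-phase Cryptococcus neoformans yeast cells · Input – 5 × 10^6 yeast cells/mL · Medium – fresh YPD growth medium · Doses – single compound concentration per well · Timing – static 4 h at 37 °C with compound, 1 h detection · Detection – adenylate kinase release luminescence · Read-out – signal increase indicating cell lysis · Control set – Clomiphene as positive lysis control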
MITF act = MITF TRPM1 promoter activation in melanoma cells. activation, % at 12.5 µM. 300,000 tested, 0.75% active. SK-MEL-5 TRPM1-promoter luciferase, 24 h; % of positive control, neutral wells = 0;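 active means mean activation of at least 80% with every replicate also reaching 80%; inconclusive means mean reaches 80% but some replicate falls short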;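 further: 0% = neutral control wells and 100% = parthenolide positive control wells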
Env fusion inh = HIV envelope-mediated fusion inhibition | HeLa-JRFL Env/CEM21 cell fusion, luciferase | AID 651610 | 360,000 tested, 1.1% active | inhibition, % at 12.3 µM;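 active means mean replicate inhibition score of at least 50 and every replicate individually at or above 50; inconclusive means only one of the two criteria met; inactive means mean below 50 and not all replicates reaching 50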;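 further: 0% = plate neutral controls and 100% = maraviroc near 300 nM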
Wnt bcat act = activators of Wnt/beta-catenin signaling; Wnt/beta-catenin reporter cell assay, activator, plate reader; activation, % at 9.35 µM; 300,000 tested, 1.2% active; in the data active means activation above about 30%, passing the limit was not always enough; inconclusive means no clear call, values can overlap the other calls;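 further: 0% = neutral control wells and 100% = positive control wells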
ERAP1 inh = inhibitors of human ERAP1 aminopeptidase. 340,000 tested, 0.15% active. AID 652197. recombinant ERAP1, Leu-AMC fluorescence, 60 min. Q9NZ08. inhibition, % at 10.7 µM;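 active means mean replicate inhibition of at least 30%, or all replicates individually reaching that 30% level; inactive means mean below 30% and not every replicate reaching it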;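 further: 0% = neutral control wells and 100% = L-leucinethiol positive control wells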
Target sequence (Q9NZ08 whole entry, looked up): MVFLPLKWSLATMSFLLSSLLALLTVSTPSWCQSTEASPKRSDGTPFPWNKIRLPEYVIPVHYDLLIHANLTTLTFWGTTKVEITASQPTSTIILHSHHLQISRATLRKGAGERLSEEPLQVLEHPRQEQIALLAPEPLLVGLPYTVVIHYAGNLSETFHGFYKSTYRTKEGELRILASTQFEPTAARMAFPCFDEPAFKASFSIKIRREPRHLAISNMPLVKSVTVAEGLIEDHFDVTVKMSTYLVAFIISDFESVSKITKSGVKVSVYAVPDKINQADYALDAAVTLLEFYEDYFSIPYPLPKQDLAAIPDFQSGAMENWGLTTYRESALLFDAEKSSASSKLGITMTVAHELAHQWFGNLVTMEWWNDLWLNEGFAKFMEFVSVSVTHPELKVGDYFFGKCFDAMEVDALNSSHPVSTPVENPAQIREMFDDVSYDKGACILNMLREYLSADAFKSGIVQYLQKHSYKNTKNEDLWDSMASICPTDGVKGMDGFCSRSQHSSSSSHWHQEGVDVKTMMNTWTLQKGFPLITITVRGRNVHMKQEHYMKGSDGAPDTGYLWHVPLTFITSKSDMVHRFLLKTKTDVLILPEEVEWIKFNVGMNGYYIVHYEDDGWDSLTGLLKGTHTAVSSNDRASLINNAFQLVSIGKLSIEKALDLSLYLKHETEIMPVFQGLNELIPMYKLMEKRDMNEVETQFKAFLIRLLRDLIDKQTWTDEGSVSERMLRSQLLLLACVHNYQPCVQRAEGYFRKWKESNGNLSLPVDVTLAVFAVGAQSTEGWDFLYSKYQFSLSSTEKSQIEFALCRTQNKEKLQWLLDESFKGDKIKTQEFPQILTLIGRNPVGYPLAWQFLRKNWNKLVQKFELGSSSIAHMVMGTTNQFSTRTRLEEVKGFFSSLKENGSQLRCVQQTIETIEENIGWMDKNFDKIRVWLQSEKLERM
* hit, by the source's call; ? = inconclusive; . = not tested or not shown; [ ] = dose if it differs, or a comment. Rows were chosen to be rich in hits. Some 3.5% of all compounds tested hit in one or more screens of this group.

SMILES	esBAF inh	Cneo AK release	MITF act	Env fusion inh	Wnt bcat act	ERAP1 inh
Brc1ccc2oc3c(N4CCOCC4)ncnc3c2c1	48*	-1	9	.	7	2
COc1ccc(/C(C)=N/NC(=O)c2cccc(S(=O)(=O)N3CCCC3)c2)c(O)c1	-38	-3	-73	82*	-5	-2
Cc1cnc2ncc3sccc3c2c1	-4	.	0	21	1	6
N#CCc1ccc(OC(=O)c2cccnc2Cl)cc1	60*	-3	70	-46	39*	5
CCc1ccc(CNC(=O)CC2C(=O)NCCN2Cc2ccccc2F)nc1 (stereo unspecified)	-3	1	-7	56*	-3	0
Cc1cccc(NC(=O)c2ccc3c(c2)OCCO3)c1C	55*	-8	113*	-11	6	1
Cc1nc(NC(=O)c2ccccc2O)sc1C	35	-1	?	-37	11	-2
Cc1ccccc1S(=O)(=O)N1CC(=O)N2[C@H](C1)[C@@H](c1ccc(C#CC3CC3)cc1)[C@@H]2CO	.	.	.	.	.	2
Cc1noc(C)c1S(=O)(=O)Nc1ccc2c(c1)C(=O)N([C@H](C)CO)C[C@@H](C)[C@H](CN(C)Cc1ccncc1)O2	-1	4	.	-5[16.7 µM]	.	0
Cc1cccc(Nc2ncnc3c2cnn3C)c1	-2	1	7	-117	0	-2
COc1ccc(NC(=O)c2cc3ccccc3cc2OC)cc1	28	-5	63	-117	23	4
CCCC(=O)Nc1ccc2c(c1)C(=O)N(C)C[C@@H](OC)[C@@H](C)CN(Cc1ccncc1)[C@H](C)CO2	-4	.	.	.	.	.
C[C@@H]1CN([C@H](C)CO)C(=O)c2cc(NS(=O)(=O)c3cn(C)cn3)ccc2O[C@@H]1CN(C)C(=O)Nc1ccccc1	-1	0	.	-18[16.7 µM]	.	-3
COC(=O)Cn1c(=NC(=O)c2sc3ccccc3c2Cl)sc2cc(S(N)(=O)=O)ccc21	.	.	-6	.	-4	0
COc1cc(C)ccc1OCc1cc(C(=O)N(C)CCCN2CCOCC2)no1	74*	-1	127*	-46	?	-2
Clc1ccc(-n2ncc3c(NCc4cccnc4)ncnc32)cc1Cl	65*	-1	10	-82	21	1
Cc1ccc(OC(=O)COc2ccccc2)c(-n2nc3ccccc3n2)c1	.	-4	37	-226	55*	.
C[C@@H]1CN([C@@H](C)CO)C(=O)c2c(c3ccccc3n2C)-c2ccccc2CO[C@@H]1CN(C)S(=O)(=O)c1ccc(Cl)cc1	3	100*	.	.	.	-5
C[C@@H]1CN([C@H](C)CO)C(=O)c2cc(C#CCN(C)C)cnc2O[C@H]1CN(C)C(=O)CCN1CCCCC1	3	-8	.	-11[16.7 µM]	.	2
C[C@@H]1CN([C@H](C)CO)C(=O)c2cc(NS(=O)(=O)c3cccs3)ccc2O[C@@H](C)CCCCO[C@H]1CN(C)S(=O)(=O)c1ccc(F)cc1	-3	-2	.	-2[16.7 µM]	.	4
COc1ccc(CNc2nc3ccccc3n2C)c(O)c1	45	.	93*	-132	?	3
Clc1ccccc1-c1cc2nc(NCc3ccco3)ccn2n1	72*	-3	.	-92	3	-2
CCc1ccccc1NC(=O)COc1ccc2c(c1)OCO2	.	-2	34	-1	5	0
Cc1ccc(NC(=O)c2cc(F)c(F)cc2Cl)nc1	44*	-1	?	-7	16	-4
O=[N+]([O-])c1cccn2cc(-c3ccc(Br)cc3)nc12	58*	-1	38	-10	13	6
SMILES	esBAF inh	Cneo AK release	MITF act	Env fusion inh	Wnt bcat act	ERAP1 inh
CCCc1cc(-c2ccc3c(c2)COc2c4ccccc4nn2-3)on1	-8	-8	?	-314	36*	-1
COc1ccc(C(O)c2nc(-c3cnc4ccccc4c3)cs2)cc1 (stereo unspecified)	49*	-2	.	-22	2	1
CCc1sc(C(=O)Nc2ccc3c(c2)OCO3)cc1C	51*	-9	124*	-10	43*	0
O=c1ccc2c([nH]1)CCCCCCCCCC2	-6	-1	-4	56*	-1	-1
COc1nccnc1NS(=O)(=O)c1ccc(NC(=S)NC(=O)/C=C/c2ccc(F)cc2)cc1	.	.	0	.	-2	5
CN(C)CCC(=O)N1C/C(=C/c2ccccc2)C(=O)/C(=C\c2ccccc2)C1	.	.	-100	75*	-25	1
O=c1[nH]c(COc2ccccc2)nc2ccccc12	?	3	?	-50	24	-3
COc1cc(NC(=O)c2cc3ccccc3cc2O)c(OC)cc1Cl	-18	-4	-34	33	-14	-5
O=C(/C=C/c1cccc(Cl)c1)Nc1ccncc1	39	1	45	-30	.	.
Cc1ccc(/C=N/NC(=O)c2ccco2)s1	13	2	44	-49	45*	.
O=S(=O)(Cc1noc(-c2ccccc2Cl)n1)c1ccccn1	44*	.	?	-21	40*	4
Nc1cccc(C#Cc2ccc3c(=O)c4ccccc4oc3c2)c1	53*	-3	132*	-179	-2	1
C/C(=N\Nc1nc2ccccc2[nH]1)c1ccc2c(c1)OCO2	11	34	27	-7	.	-12
CO[C@@H]1CN(C)C(=O)c2ccc(NC(C)=O)cc2OC[C@@H](C)N(C(=O)Cc2cccnc2)C[C@H]1C	-11	97*	.	-18[16.7 µM]	.	3
COc1ccc2c3c([nH]c2c1)[C@@H](CO)N(C(C)=O)CC31CN(C(=O)Nc2ccc(F)cc2F)C1	.	.	.	.	.	3
O=C(NC12CC3CC(CC(C3)C1)C2)N(Cc1ccccc1)Cc1ccncc1	-5	-2	8	62*	-1	-3
CCCNC(=O)C[C@@H]1C[C@H]2c3cc(NC(=O)NC4CCCC4)ccc3O[C@H]2[C@@H](CO)O1	-11	-1	.	-4[16.7 µM]	.	0
COc1ccc(-c2nc3cc(NC(=S)NC(=O)Cc4ccccc4)ccc3o2)cc1	.	-1	97*	.	.	.
CC(C)C#Cc1cnc2c(c1)C(=O)N([C@@H](C)CO)C[C@H](C)[C@H](CN(C)C(=O)Nc1ccccc1)O2	1	7	.	10[16.7 µM]	.	2
C[C@H]1CN([C@@H](C)CO)C(=O)c2cc(-c3cccc(C#N)c3)cnc2O[C@H]1CN(C)C(=O)C1CCC1	-3	-3	.	6[16.7 µM]	.	0
